{"source": "ChEMBL document CHEMBL5724801", "about": "“EUbOPEN Chemogenomics Library - Multiplex” (2024)", "key": {"U2OS": {"system": "U2OS", "experiment": "Multiplex assay against U2OS", "type": "toxicity, cell-based", "details": "human", "procedure,_shortened": "(§1)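 Cells stained live at seeding with Hoechst33342, BioTracker Green Microtubule Cytoskeleton Dye, MitoTracker Red and Annexin V Alexa Fluor 680 were imaged on a CQ1 microscope at 37°C and 5% CO2 after compound addition. Their classification by CellPathfinder machine-learning gating ran from Hoechst high-intensity objects versus normal cells, to healthy, pyknosed or fragmented nuclei among normal cells, to mitotic or apoptotic among pyknosed cells. Tubulin, mitochondrial-mass and membrane-permeability phenotypes are per cents of healthy-nucleus cells.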"}, "Fibroblast": {"system": "Fibroblast", "experiment": "Multiplex assay against human fibroblast", "type": "toxicity, cell-based", "procedure,_shortened": "as §1"}, "[1]": {"details": "24 h, 10 µM, compound concentration 10 uM"}, "[2]": {"details": "48 h, 1 µM, compound concentration 1 uM"}, "[3]": {"details": "48 h, 10 µM, compound concentration 10 uM"}, "[4]": {"details": "12 h, 1 µM, compound concentration 1 uM"}, "[5]": {"details": "12 h, 10 µM, compound concentration 10 uM"}, "[6]": {"details": "24 h, 1 µM, compound concentration 1 uM"}}, "note": "Values joined by “and” are separate entries in the source; they are usually repeats but may differ in a detail not shown here. Identical values can stand only once.", "data": [{"smiles": "CN(C)Cc1cccc(NC(=C2C(=O)Nc3cc(C(=O)N(C)C)ccc32)c2ccccc2)c1", "values": [{"measurement": "Population Membrane Permeable-Phenotype (%)", "setting": "U2OS; [1]", "value": "18.8% and 30.1%"}, {"measurement": "Population Mitotic Cells (%)", "setting": "U2OS; [1]", "value": "29.13% and 30.16%"}, {"measurement": "Population Normal (%)", "setting": "U2OS; [1]", "value": "99.72% and 100%"}, {"measurement": "Population Pyknosed Nuclei (%)", "setting": "U2OS; [1]", "value": "29.01% and 35.59%"}, {"measurement": "Population Tubulin-Different-Phenotype (%)", "setting": "U2OS; [1]", "value": "47.86% and 58.25%"}, {"measurement": "Total Cell Count", "setting": "U2OS; [1]", "value": "356 and 177"}, {"measurement": "Population Apoptotic (%)", "setting": "U2OS; [2]", "value": "54.74% and 41.51%"}, {"measurement": "Population Fragmented Nuclei (%)", "setting": "U2OS; [2]", "value": "2.6% and 1.21%"}, {"measurement": "Population Healthy Nuclei (%)", "setting": "U2OS; [2]", "value": "87.9% and 82.73%"}, {"measurement": "Population Hoechst High Intensity Objects (%)", "setting": "U2OS; [2]", "value": 0, "unit": "%"}, {"measurement": "Population Membrane Permeable-Phenotype (%)", "setting": "U2OS; [2]", "value": "1.02% and 2.56%"}, {"measurement": "Population Mitochondria Different-Phenotype (%)", "setting": "U2OS; [2]", "value": "0% and 5.13%"}, {"measurement": "Population Mitotic Cells (%)", "setting": "U2OS; [2]", "value": "45.26% and 58.49%"}, {"measurement": "Population Normal (%)", "setting": "U2OS; [2]", "value": 100, "unit": "%"}, {"measurement": "Population Pyknosed Nuclei (%)", "setting": "U2OS; [2]", "value": "9.5% and 16.06%"}, {"measurement": "Population Tubulin-Different-Phenotype (%)", "setting": "U2OS; [2]", "value": "0.57% and 2.56%"}, {"measurement": "Population Apoptotic (%)", "setting": "U2OS; [3]", "value": "82.42% and 88.41%"}, {"measurement": "Population Fragmented Nuclei (%)", "setting": "U2OS; [3]", "value": "3.22% and 2.72%"}, {"measurement": "Population Healthy Nuclei (%)", "setting": "U2OS; [3]", "value": "72.39% and 59.78%"}, {"measurement": "Population Hoechst High Intensity Objects (%)", "setting": "U2OS; [3]", "value": 0, "unit": "%"}, {"measurement": "Population Mitochondria Different-Phenotype (%)", "setting": "U2OS; [3]", "value": "14.07% and 38.18%"}, {"measurement": "Population Mitotic Cells (%)", "setting": "U2OS; [3]", "value": "17.58% and 11.59%"}, {"measurement": "Population Normal (%)", "setting": "U2OS; [3]", "value": 100, "unit": "%"}, {"measurement": "Population Pyknosed Nuclei (%)", "setting": "U2OS; [3]", "value": "24.4% and 37.5%"}, {"measurement": "Population Tubulin-Different-Phenotype (%)", "setting": "U2OS; [3]", "value": "61.85% and 69.09%"}, {"measurement": "Total Cell Count", "setting": "U2OS; [3]", "value": "373 and 184"}, {"measurement": "Population Fragmented Nuclei (%)", "setting": "Fibroblast; [4]", "value": "12.28% and 5.26%"}, {"measurement": "Population Healthy Nuclei (%)", "setting": "Fibroblast; [4]", "value": "63.16% and 78.47%"}, {"measurement": "Population Hoechst High Intensity Objects (%)", "setting": "Fibroblast; [4]", "value": 0, "unit": "%"}, {"measurement": "Population Membrane Permeable-Phenotype (%)", "setting": "Fibroblast; [4]", "value": "4.17% and 9.15%"}, {"measurement": "Population Mitochondria Different-Phenotype (%)", "setting": "Fibroblast; [4]", "value": "12.5% and 7.93%"}, {"measurement": "Population Mitotic Cells (%)", "setting": "Fibroblast; [4]", "value": "91.07% and 67.65%"}, {"measurement": "Population Normal (%)", "setting": "Fibroblast; [4]", "value": 100, "unit": "%"}, {"measurement": "Population Pyknosed Nuclei (%)", "setting": "Fibroblast; [4]", "value": "24.56% and 16.27%"}, {"measurement": "Population Tubulin-Different-Phenotype (%)", "setting": "Fibroblast; [4]", "value": "20.14% and 25%"}, {"measurement": "Total Cell Count", "setting": "Fibroblast; [4]", "value": "228 and 209"}, {"measurement": "Population Apoptotic (%)", "setting": "Fibroblast; [5]", "value": "15.09% and 31.43%"}, {"measurement": "Population Fragmented Nuclei (%)", "setting": "Fibroblast; [5]", "value": "12.72% and 8.65%"}, {"measurement": "Population Healthy Nuclei (%)", "setting": "Fibroblast; [5]", "value": "64.04% and 80.13%"}, {"measurement": "Population Hoechst High Intensity Objects (%)", "setting": "Fibroblast; [5]", "value": 0, "unit": "%"}, {"measurement": "Population Membrane Permeable-Phenotype (%)", "setting": "Fibroblast; [5]", "value": "8.22% and 6.4%"}, {"measurement": "Population Mitochondria Different-Phenotype (%)", "setting": "Fibroblast; [5]", "value": "23.97% and 16.8%"}, {"measurement": "Population Mitotic Cells (%)", "setting": "Fibroblast; [5]", "value": "84.91% and 68.57%"}, {"measurement": "Population Normal (%)", "setting": "Fibroblast; [5]", "value": 100, "unit": "%"}, {"measurement": "Population Pyknosed Nuclei (%)", "setting": "Fibroblast; [5]", "value": "23.25% and 11.22%"}, {"measurement": "Population Tubulin-Different-Phenotype (%)", "setting": "Fibroblast; [5]", "value": "54.79% and 75.6%"}, {"measurement": "Total Cell Count", "setting": "Fibroblast; [5]", "value": "228 and 312"}, {"measurement": "Population Fragmented Nuclei (%)", "setting": "Fibroblast; [6]", "value": "10.42% and 4.72%"}, {"measurement": "Population Healthy Nuclei (%)", "setting": "Fibroblast; [6]", "value": "77.5% and 83.96%"}, {"measurement": "Population Hoechst High Intensity Objects (%)", "setting": "Fibroblast; [6]", "value": 0, "unit": "%"}, {"measurement": "Population Membrane Permeable-Phenotype (%)", "setting": "Fibroblast; [6]", "value": "1.08% and 2.81%"}, {"measurement": "Population Mitochondria Different-Phenotype (%)", "setting": "Fibroblast; [6]", "value": "4.84% and 10.11%"}, {"measurement": "Population Mitotic Cells (%)", "setting": "Fibroblast; [6]", "value": "93.1% and 75%"}, {"measurement": "Population Normal (%)", "setting": "Fibroblast; [6]", "value": 100, "unit": "%"}, {"measurement": "Population Pyknosed Nuclei (%)", "setting": "Fibroblast; [6]", "value": "12.08% and 11.32%"}, {"measurement": "Population Tubulin-Different-Phenotype (%)", "setting": "Fibroblast; [6]", "value": "11.29% and 23.03%"}, {"measurement": "Total Cell Count", "setting": "Fibroblast; [6]", "value": "240 and 212"}, {"measurement": "Population Apoptotic (%)", "setting": "Fibroblast; [1]", "value": "13.33% and 25%"}, {"measurement": "Population Healthy Nuclei (%)", "setting": "Fibroblast; [1]", "value": "66.94% and 85.67%"}, {"measurement": "Population Hoechst High Intensity Objects (%)", "setting": "Fibroblast; [1]", "value": 0, "unit": "%"}, {"measurement": "Population Membrane Permeable-Phenotype (%)", "setting": "Fibroblast; [1]", "value": "8.43% and 2.18%"}, {"measurement": "Population Mitochondria Different-Phenotype (%)", "setting": "Fibroblast; [1]", "value": "24.7% and 21.82%"}, {"measurement": "Population Mitotic Cells (%)", "setting": "Fibroblast; [1]", "value": "86.67% and 75%"}, {"measurement": "Population Normal (%)", "setting": "Fibroblast; [1]", "value": 100, "unit": "%"}, {"measurement": "Population Pyknosed Nuclei (%)", "setting": "Fibroblast; [1]", "value": "18.15% and 9.97%"}, {"measurement": "Population Tubulin-Different-Phenotype (%)", "setting": "Fibroblast; [1]", "value": "63.25% and 79.64%"}, {"measurement": "Total Cell Count", "setting": "Fibroblast; [1]", "value": "248 and 321"}, {"measurement": "Population Apoptotic (%)", "setting": "Fibroblast; [2]", "value": "26.67% and 31.25%"}, {"measurement": "Population Fragmented Nuclei (%)", "setting": "Fibroblast; [2]", "value": "11.31% and 7.86%"}, {"measurement": "Population Healthy Nuclei (%)", "setting": "Fibroblast; [2]", "value": "83.21% and 85.15%"}, {"measurement": "Population Hoechst High Intensity Objects (%)", "setting": "Fibroblast; [2]", "value": 0, "unit": "%"}, {"measurement": "Population Membrane Permeable-Phenotype (%)", "setting": "Fibroblast; [2]", "value": "0.88% and 7.18%"}, {"measurement": "Population Mitotic Cells (%)", "setting": "Fibroblast; [2]", "value": "73.33% and 68.75%"}, {"measurement": "Population Normal (%)", "setting": "Fibroblast; [2]", "value": 100, "unit": "%"}, {"measurement": "Population Pyknosed Nuclei (%)", "setting": "Fibroblast; [2]", "value": "5.47% and 6.99%"}, {"measurement": "Population Tubulin-Different-Phenotype (%)", "setting": "Fibroblast; [2]", "value": "7.46% and 16.92%"}, {"measurement": "Total Cell Count", "setting": "Fibroblast; [2]", "value": "274 and 229"}, {"measurement": "Population Apoptotic (%)", "setting": "Fibroblast; [3]", "value": "33.33% and 64.71%"}, {"measurement": "Population Fragmented Nuclei (%)", "setting": "Fibroblast; [3]", "value": "14.48% and 6.69%"}, {"measurement": "Population Healthy Nuclei (%)", "setting": "Fibroblast; [3]", "value": "77.44% and 87.9%"}, {"measurement": "Population Hoechst High Intensity Objects (%)", "setting": "Fibroblast; [3]", "value": 0, "unit": "%"}, {"measurement": "Population Membrane Permeable-Phenotype (%)", "setting": "Fibroblast; [3]", "value": "1.3% and 2.9%"}, {"measurement": "Population Mitochondria Different-Phenotype (%)", "setting": "Fibroblast; [3]", "value": "11.3% and 9.42%"}, {"measurement": "Population Mitotic Cells (%)", "setting": "Fibroblast; [3]", "value": "66.67% and 35.29%"}, {"measurement": "Population Normal (%)", "setting": "Fibroblast; [3]", "value": 100, "unit": "%"}, {"measurement": "Population Pyknosed Nuclei (%)", "setting": "Fibroblast; [3]", "value": "8.08% and 5.41%"}, {"measurement": "Population Tubulin-Different-Phenotype (%)", "setting": "Fibroblast; [3]", "value": "43.48% and 85.14%"}, {"measurement": "Total Cell Count", "setting": "Fibroblast; [3]", "value": "297 and 314"}]}]}
